Compounds with a hit are over-represented: about 2.3% of the library has one in this group of screens.
Tn7 DDE FP: inhibitors of Tn7 peptide binding to fibrin DD(E), primary screen, biochemical, fluorescence polarization, human fibrin, Tn7 probe | AID 720508, 2013 | FP displacement of FITC-Tn7 peptide from fibrin DD(E); 0% = median of compound wells per plate | inhibition, % at 8.3 µM | 370,000 tested, 0.13% active | Fibrinogen beta chain (Homo sapiens), P02675;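 active = inhibition above the mean of compounds falling within the control limits plus 3 SD of them, cut at about 14% in these data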;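 also: 0% = plate median of compound wells and 100% = 10 µM Aha-Tn7 peptide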
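System: human fibrin DD(E); quantity: Fibrin-DD(E) at 2 µM final; also added: fluorescent Tn7 probe at 0.1 µM; compound dosing: single nominal test concentration of 8.3 µM per compound; schedule: 10 min preincubation, 3 h with tracer, room temperature; detection: fluorescence polarization of the labelled Tn7 tracer; repeats: one replicate per compound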
ADAM10 inh: human ADAM10 inhibitors, primary screen, biochemical, QFRET, HTS; recombinant ADAM10, EDANS/DABCYL FRET peptide cleavage, 3 h; 370,000 tested, 0.62% active; inhibition, % at 7 µM; AID 720582, 2013; Disintegrin and metalloproteinase domain-containing protein 10 (Homo sapiens), O14672;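 active = inhibition above a per-campaign cutoff equal to the mean of compounds falling between control-based bounds plus 3 SD, cut at about 20% in these data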;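 also: 0% = DMSO wells while the 100% control is not disclosed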
PLCg1 inh: PLC-gamma1 enzyme inhibitors, primary screen, biochemical, fluorescence, purified enzyme; fluorogenic substrate; inhibition, % at 12.2 µM; 370,000 tested, 0.84% active; 1-phosphatidylinositol 4,5-bisphosphate phosphodiesterase gamma-1 (Homo sapiens), P19174; in the data active = inhibition above about 9.5%
ADAM17 inh: ADAM17 inhibitors, primary screen, biochemical, QFRET | recombinant ADAM17, EDANS/DABCYL FRET peptide cleavage | AID 720648, 2013 | Disintegrin and metalloproteinase domain-containing protein 17 (Homo sapiens), P78536 | 370,000 tested, 0.83% active | inhibition, % at 6.95 µM;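 active = inhibition above the mean of compounds lying between control limits plus 3 SD, set per campaign, cut at about 8.5% in these data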;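 also: 0% = DMSO-only wells as the low control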
Target sequence (P78536 215-824 limits assumed): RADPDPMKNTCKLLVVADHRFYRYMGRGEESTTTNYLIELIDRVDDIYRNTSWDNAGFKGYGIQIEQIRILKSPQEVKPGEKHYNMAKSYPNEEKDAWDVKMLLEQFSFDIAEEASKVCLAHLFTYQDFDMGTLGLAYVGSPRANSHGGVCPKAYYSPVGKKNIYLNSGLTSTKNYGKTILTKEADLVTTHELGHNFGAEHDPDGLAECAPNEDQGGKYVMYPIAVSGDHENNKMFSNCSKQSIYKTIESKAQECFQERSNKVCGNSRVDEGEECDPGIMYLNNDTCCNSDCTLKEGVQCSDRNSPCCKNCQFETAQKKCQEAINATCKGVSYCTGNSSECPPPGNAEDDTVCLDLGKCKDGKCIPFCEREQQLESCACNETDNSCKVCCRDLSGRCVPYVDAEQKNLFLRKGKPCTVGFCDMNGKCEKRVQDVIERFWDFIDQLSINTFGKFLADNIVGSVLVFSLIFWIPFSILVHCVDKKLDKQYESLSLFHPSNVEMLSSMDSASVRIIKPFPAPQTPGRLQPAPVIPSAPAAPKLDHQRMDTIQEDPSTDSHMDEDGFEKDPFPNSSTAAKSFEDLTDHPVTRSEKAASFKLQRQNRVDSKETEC
Tn6 DDE FP: inhibitors of Tn6 peptide binding to fibrin DD(E), primary screen, biochemical, fluorescence polarization, human fibrin, Tn6 probe; 370,000 tested, 0.21% active; Fibrinogen beta chain (Homo sapiens), P02675; Fibrin DD(E) TRITC-Tn6 fluorescence polarization displacement; inhibition, % at 8.3 µM;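 active = inhibition above a per-campaign cutoff: mean of compounds within control limits plus 3 SD, cut at about 15% in these data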;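 also: 0% = median of all compound wells on the plate and 100% = blocking peptide control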
PLCb3 inh: human PLC-beta3 inhibitors, primary screen, biochemical, fluorescence. 1-phosphatidylinositol 4,5-bisphosphate phosphodiesterase beta-3 (Homo sapiens), Q01970. Purified PLC-beta3, fluorogenic substrate. inhibition, % at 12.2 µM. 370,000 tested, 0.18% active. AID 720704, 2013; in the data active = inhibition above about 11%;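 also: 0% = median of compound wells on plate and 100% = full blocker control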
DDE Tn6 FP ctr: counter-screen for inhibitors of Tn6 peptide binding to fibrin DD(E); shares compounds with Tn6 DDE FP; TRITC-Tn6 fluorescence polarization displacement; 0% = median of compound wells, not DMSO; inhibition, % at 8.3 µM; 680 tested, 2% active; AID 720621;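 active = inhibition above the mean of test compounds lying between the control limits plus 3 SD of those, cut at about 14% in these data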;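 also: 0% = median of compound wells and 100% = wells with Aha-Tn7 blocking peptide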
Tn6 DDE conf: inhibitors of Tn6 peptide binding to fibrin DD(E), confirmation, biochemical, fluorescence polarization, human fibrin, Tn6 probe; 680 tested, 10% active; shares compounds with Tn6 DDE FP; FP displacement of TRITC-Tn6 peptide from DD(E); 0% = per-plate median of test wells; inhibition, % at 8.3 µM;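 active = inhibition above the mean of compounds lying within the control limits plus 3 SD, cut at about 16% in these data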;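 also: 100% = high control wells holding a competing inhibitor peptide at 10 µM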
Numbers without * were called inactive; · = no result given; + = active, no number.

SMILES	Tn7 DDE FP	ADAM10 inh	PLCg1 inh	ADAM17 inh	Tn6 DDE FP	PLCb3 inh	DDE Tn6 FP ctr	Tn6 DDE conf
COC(=O)/C(=C/Nc1ccc(O)cc1)[N+](=O)[O-]	0.7	-24.0	-19.2	-11.2	46.1*	-27.3	0.7	-5.7
CC1(C(=O)NS(=O)(=O)c2cccc(Cl)c2)CCN1C(=O)Cc1cc(F)ccc1F (centres undefined)	-1.9	-4.5	0.9	-2.1	16.1*	3.2	-2.4	-3.5
COCOc1cccc(CN2CCC2(C)C(=O)Nc2ccc(C)c(O)c2)c1 (centres undefined)	-1.7	-7.3	2.2	-1.0	10.6	-5.8	·	·
Cc1cccc(CNC(=S)OC2CCC23CCC(c2ccccc2)CC3)c1 (centres undefined)	1.4	0.7	-1.4	0.1	0.8	-1.6	·	·
CN1C(=O)c2ccccc2Sc2ccc(NC(=O)NC3CC3)cc21	-3.6	1.4	4.3	0.3	-7.7	4.0	·	·
Cc1cc(-c2nnn(CCCOC(C)(C)C)c2C)ccc1-c1cn(CCCOC(C)(C)C)nn1	-3.7	1.0	1.2	0.9	16.5*	4.8	5.0	6.0
COc1ccc(N(Cc2ccccc2)S(=O)(=O)c2cccc(C(=O)Nc3ccccn3)c2)cc1	-3.4	0.8	1.3	3.7	-4.5	-7.4	·	·
CCC(C(=O)NC1CCCC1)N(Cc1ccco1)C(=O)Cn1nnc(-c2ccc(C)cc2)n1 (centres undefined)	-7.8	-3.7	-2.8	-2.4	-5.1	1.8	·	·
COc1ccccc1C(=O)COC(=O)C(NC(=O)Cc1ccccc1)C(C)C (centres undefined)	1.5	-8.3	-6.1	-2.9	+	-10.9	-4.5	-14.9
O=C(NCc1ccccc1)c1ccc(Cl)c(S(=O)(=O)N2CCCC2)c1	-5.7	-8.0	0.9	1.7	0.5	-4.9	·	·
O=C(CSCc1ccc(Br)cc1)Nc1ccc(S(=O)(=O)N2CCOCC2)cc1	-4.8	-3.1	0.0	-3.0	2.5	4.0	·	·
O=C(C1CCCCC1)N1CCN(c2ccccc2F)CC1	6.4	-2.4	0.6	-4.5	41.7*	-3.1	5.2	4.0
COCCCNC(=O)C[C@@H]1C(=O)N2CCCC3=C2[C@@]1(C(=O)OC)CCCC3	-7.4	-0.6	1.3	-1.2	-6.7	1.4	·	·
Cc1cc(NC(=O)COC(=O)c2ccc([N+](=O)[O-])cc2Cl)no1	-4.1	0.0	3.0	6.7	98.2*	-1.7	-5.2	-7.5
COc1ccc(NC(=O)c2ccccc2Oc2ccccc2)cc1	-1.1	3.3	2.4	0.9	10.5	-4.0	·	·
COc1cc(O)c2c(=O)c3c(O[C@H]4O[C@@H](CO)[C@H](O)[C@@H](O)[C@@H]4O)ccc(O)c3oc2c1	3.6	2.7	1.6	-0.9	6.4	3.3	·	·
COc1ccccc1C=NN=C(N)C(N)=NN=Cc1ccccc1OC	-0.4	-4.0	0.9	-5.1	-9.5	-0.2	·	·
COC(=O)[C@]12C=CCN1[C@H](c1ccccc1)c1c(c3ccccc3n1S(=O)(=O)c1ccc(C)cc1)C2	-8.5	-11.1	-18.7	-3.3	18.8*	-26.5	1.8	3.7
CC(C)C(Cl)=NOC(=O)Nc1ccc(S(N)(=O)=O)cc1	-11.0	-5.5	4.5	1.2	15.9*	2.7	6.6	7.9
Cc1ccc(S(=O)(=O)N(C)C)cc1NC(=O)c1cccs1	-0.8	3.2	2.9	0.5	17.3*	-3.0	-1.8	-4.7

Source: PubChem BioAssay (The Scripps Research Institute Molecular Screening Center)
